{"source": "ChEMBL document CHEMBL3414449", "about": "“DUPA conjugation of a cytotoxic indenoisoquinoline topoisomerase I inhibitor for selective prostate cancer cell targeting” (J Med Chem, 2015)", "key": {"Mus musculus [1]": {"test_system": "Mus musculus", "assay": "Toxicity in human 22Rv1 cells xenografted nu/nu mouse at 2 umol/kg, ip administered as single dose on alternative days, 3 days/week for 3 weeks", "assay_type": "organism-based, CWR22R", "conditions": "in vivo", "procedure,_shortened": "(§1)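 Male nu/nu mice, 5–6 weeks old, given 2 × 10^6 22RV1 cells in 20% HC Matrigel in the right shoulder. Dosing began at tumor ~100 mm3, 5 mice/group, ip in sterile saline (100 μL). Tumors measured by caliper every 2–3 days, volume = 0.5 × L × W2. Body weight recorded at each dosing. Live mice counted per dose. Untreated controls got saline.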"}, "CWR22R [2]": {"test_system": "CWR22R", "assay": "Antitumor activity against human 22Rv1 cells xenografted in nu/nu mouse assessed as reduction in tumor mass at 2 umol/kg, ip administered as single dose on alternative days, 3 days/week for 3 weeks by hematoxylin and eosin staining", "assay_type": "functional, organism-based"}, "CWR22R [3]": {"test_system": "CWR22R", "assay": "Cytotoxicity against human 22Rv1 cells after 24 hrs by [3H]thymidine incorporation assay", "assay_type": "functional, cell-based", "procedure,_shortened": "(§2)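 22RV1 cells seeded at 50 000/well and grown to monolayer over 24–48 h. Drug pulse in fresh medium at 37 °C for 2 h or 24 h, then washed and chased 66 h. Labelled with 3H-thymidine (1 mCi/mL) for 4 h, TCA-precipitated, NaOH-solubilized and scintillation counted. IC50 from % incorporation vs log concentration.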"}, "CWR22R [4]": {"test_system": "CWR22R", "assay": "Cytotoxicity against human 22Rv1 cells after 2 hrs by [3H]thymidine incorporation assay", "assay_type": "functional, cell-based", "procedure,_shortened": "as §2"}, "Mus musculus [5]": {"test_system": "Mus musculus", "assay": "Toxicity in human 22Rv1 cells xenografted nu/nu mouse assessed as induction of mouse death at 2 umol/kg, ip administered as single dose on alternative days, 3 days/week for 3 weeks", "assay_type": "organism-based, CWR22R", "conditions": "in vivo", "procedure,_shortened": "as §1"}, "CWR22R [6]": {"test_system": "CWR22R", "assay": "Antitumor activity against human 22Rv1 cells xenografted in nu/nu mouse assessed as regression of tumor growth at 2 umol/kg, ip administered as single dose on alternative days, 3 days/week for 3 weeks", "assay_type": "functional, organism-based", "procedure,_shortened": "as §1"}, "CWR22R [7]": {"test_system": "CWR22R", "assay": "Antitumor activity against human 22Rv1 cells xenografted in nu/nu mouse assessed as regression of tumor growth at 2 umol/kg, ip administered as single dose on alternative days, 3 days/week for 3 weeks co-administered with 100 fold excess dose of DUPA-Aoc-Phe-Phe-Dap-Asp-Cys reagent", "assay_type": "functional, organism-based", "procedure,_shortened": "as §1"}, "Mus musculus [8]": {"test_system": "Mus musculus", "assay": "Toxicity in human 22Rv1 cells xenografted nu/nu mouse assessed as effect on body weight at 2 umol/kg, ip administered as single dose on alternative days, 3 days/week for 3 weeks", "assay_type": "organism-based, CWR22R", "conditions": "in vivo", "procedure,_shortened": "as §1"}, "[9]": {"molecular_target": "Glutamate carboxypeptidase 2 (Homo sapiens, UniProt Q04609)", "sequence (Q04609 whole entry)": "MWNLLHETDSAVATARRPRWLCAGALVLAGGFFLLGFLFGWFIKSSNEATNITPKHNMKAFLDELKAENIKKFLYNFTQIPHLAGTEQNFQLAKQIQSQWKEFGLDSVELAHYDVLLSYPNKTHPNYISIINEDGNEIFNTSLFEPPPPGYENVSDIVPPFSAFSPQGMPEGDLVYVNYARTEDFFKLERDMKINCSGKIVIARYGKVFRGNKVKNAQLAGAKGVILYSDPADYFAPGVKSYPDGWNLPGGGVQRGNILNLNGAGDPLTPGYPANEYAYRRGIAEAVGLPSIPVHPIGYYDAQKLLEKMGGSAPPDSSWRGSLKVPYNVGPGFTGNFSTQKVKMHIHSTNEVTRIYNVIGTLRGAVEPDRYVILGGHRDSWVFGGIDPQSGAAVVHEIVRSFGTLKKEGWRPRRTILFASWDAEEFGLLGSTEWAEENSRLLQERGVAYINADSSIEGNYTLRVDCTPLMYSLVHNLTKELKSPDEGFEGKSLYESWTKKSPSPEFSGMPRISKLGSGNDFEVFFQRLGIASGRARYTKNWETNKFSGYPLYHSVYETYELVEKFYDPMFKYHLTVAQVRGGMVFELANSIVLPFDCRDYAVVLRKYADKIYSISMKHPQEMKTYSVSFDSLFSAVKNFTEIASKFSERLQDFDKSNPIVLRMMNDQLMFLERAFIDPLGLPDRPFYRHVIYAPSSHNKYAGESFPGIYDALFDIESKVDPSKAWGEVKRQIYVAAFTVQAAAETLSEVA", "assay": "Inhibition of PSMA (unknown origin)"}}, "note": "pIC50: −log10 of the molar value. The source made the active and inactive calls. No cut-off for these calls is given here.", "data": [{"smiles": "COc1cc2c3c(n(CCCN4CCOCC4)c(=O)c2cc1OC)-c1cc(OC)c(OC(=O)OCCSSC[C@H](NC(=O)[C@H](CC(=O)O)NC(=O)[C@@H](N)CNC(=O)[C@H](Cc2ccccc2)NC(=O)[C@H](Cc2ccccc2)NC(=O)CCCCCCCNC(=O)CC[C@H](NC(=O)N[C@@H](CCC(=O)O)C(=O)O)C(=O)O)C(=O)O)cc1C3=O", "values": [{"measurement": "Activity", "setting": "Mus musculus [1]", "value": "Non-toxic"}, {"measurement": "Activity", "setting": "CWR22R [2]", "value": "Active"}, {"measurement": "pIC50", "setting": "CWR22R [3]", "value": 7.94}, {"measurement": "IC50", "setting": "CWR22R [4]; cwr22r", "value": "Not Active"}, {"measurement": "Activity", "setting": "Mus musculus [5]", "value": "Non-toxic"}, {"measurement": "Activity", "setting": "CWR22R [6]", "value": "Active"}, {"measurement": "Activity", "setting": "CWR22R [7]", "value": "inactive"}, {"measurement": "Activity", "setting": "Mus musculus [8]", "value": "Non-toxic"}]}, {"smiles": "O=C(O)CC[C@H](NC(=O)N[C@@H](CCC(=O)O)C(=O)O)C(=O)O", "values": [{"measurement": "pIC50", "setting": "[9]", "value": 7.33}]}, {"smiles": "COc1cc2c(cc1O)C(=O)c1c-2n(CCCN2CCOCC2)c(=O)c2cc(OC)c(OC)cc12", "values": [{"measurement": "Activity", "setting": "Mus musculus [1]", "value": "Toxic"}, {"measurement": "pIC50", "setting": "CWR22R [4]; Homo sapiens, 22Rv1, read-out: IC50", "value": 8.70}, {"measurement": "Activity", "setting": "Mus musculus [5]", "value": "Toxic"}, {"measurement": "Activity", "setting": "CWR22R [6]", "value": "Active"}, {"measurement": "Activity", "setting": "Mus musculus [8]", "value": "Non-toxic"}]}]}
